Compound activity (PubChem BioAssay)
Hits are enriched below; roughly 0.99% of the tested compounds scored in any of these assays.
GSK3 alpha inh: human GSK-3 alpha kinase inhibition. P49840. AID 2650. ADP-Glo luminescence, 60 min. inhibition, % at 10 µM. 320,000 compounds, 0.1% hits;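 active = more than half of replicates show inhibition above 20%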;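 also: GST-tagged GSK-3 alpha with peptide substrate and 25 µM ATP; 0% = DMSO neutral wells and 100% = GW8510 positive control wells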
Arrestin-AP2 inh: inhibitors of human beta-arrestin and AP2 interaction; FITC-arrestin peptide / GST-AP2 beads, flow cytometry; AP2 beta2 appendage carries R879A mutation; inhibition, % at 10 µM; 340,000 compounds, 0.31% hits; AID 504490;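 active = inhibition above a set limit, near 3 SD of compounds lacking own fluorescence, cut at about 54% in these data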;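 also: plate controls were DMSO wells for no effect and 5 µM unlabelled arrestin peptide for full effect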
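test system = AP2 appendage R879A on GSH beads | buffer or medium = PBS plus Tween 20 (0.05%) and BSA (0.1%) | incubation = 12 min plus 1 h, RT | detection = bead flow cytometry, FITC channel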
GSK3beta inhib: blocks human GSK3beta kinase activity. P49841. GST-GSK3beta kinase, ADP-Glo luminescence, 60 min; active compounds read low. activity score (negative = inhibition), % at 10 µM. 300,000 compounds, 0.038% hits. AID 2097;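 active = more than half of replicate wells score below -50%, meaning over 50% inhibition versus plate controls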;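 also: 0% = median DMSO wells and -100% = median GW8510 positive control wells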
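Test system – GST-tagged human GSK3beta kinase, cell-free · Incubation – 60 min enzyme reaction, room temperature · Signal – ADP-Glo luminescence · Also added – peptide substrate and ATP at 25 µM · Controls – DMSO neutral wells and GW8510 at 20 µM as positive · Buffer or medium – Tris/MgCl2 kinase buffer · Measure – Luminescence-derived activity versus plate DMSO and GW8510 wells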
STK33 inh: inhibitors of human STK33 kinase. Q9BYT3. purified STK33, MBP phosphorylation, ADP-Glo luminescence. inhibition, % at 10 µM. 320,000 compounds, 0.073% hits. AID 2661;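 active = inhibition at or above 25%, using the most active replicate where run in duplicate; inactive = inhibition below 25%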
Dyrk1A ADPGlo: inhibitors of rat Dyrk1A kinase. 310,000 compounds, 0.43% hits. AID 504441. ADP-Glo luminescence, NFATc1 peptide. Q63470. inhibition, % at 12.5 µM; in the data active = inhibition above about 50%;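 also: plate controls were vehicle with enzyme for no effect and no enzyme for full effect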
Rin1-Abl PPI inh: blocks binding of human Rin1 to Abl | 360,000 compounds, 0.4% hits | TR-FRET Rin1/Abl binding, biochemical | P00519+Q13671 | AID 588664 | inhibition, % at 7.35 µM; in the data active = inhibition above about 5%, passing the limit was not always enough
Arr-AP2 CP1: human beta-arrestin and AP2 interaction inhibition, cherry pick; inhibition, % at 10 µM; 1,300 compounds, 2% hits; shares compounds with Arrestin-AP2 inh; GST-AP2 beads, FITC arrestin peptide binding, flow cytometry; GST-fused beta2-adaptin appendage, R879A mutant;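 active = inhibition above a set limit, roughly 3 SD of non-fluorescent compound noise, cut at about 38% in these data; inactive = inhibition at or below that limit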;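 also: loss of bead fluorescence from 50 nM FITC arrestin peptide bound to appendage; 0% = negative control wells and 100% = excess unlabelled arrestin peptide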
Target sequence (P63010 whole entry, looked up, the tested form may be a part, one chain of several): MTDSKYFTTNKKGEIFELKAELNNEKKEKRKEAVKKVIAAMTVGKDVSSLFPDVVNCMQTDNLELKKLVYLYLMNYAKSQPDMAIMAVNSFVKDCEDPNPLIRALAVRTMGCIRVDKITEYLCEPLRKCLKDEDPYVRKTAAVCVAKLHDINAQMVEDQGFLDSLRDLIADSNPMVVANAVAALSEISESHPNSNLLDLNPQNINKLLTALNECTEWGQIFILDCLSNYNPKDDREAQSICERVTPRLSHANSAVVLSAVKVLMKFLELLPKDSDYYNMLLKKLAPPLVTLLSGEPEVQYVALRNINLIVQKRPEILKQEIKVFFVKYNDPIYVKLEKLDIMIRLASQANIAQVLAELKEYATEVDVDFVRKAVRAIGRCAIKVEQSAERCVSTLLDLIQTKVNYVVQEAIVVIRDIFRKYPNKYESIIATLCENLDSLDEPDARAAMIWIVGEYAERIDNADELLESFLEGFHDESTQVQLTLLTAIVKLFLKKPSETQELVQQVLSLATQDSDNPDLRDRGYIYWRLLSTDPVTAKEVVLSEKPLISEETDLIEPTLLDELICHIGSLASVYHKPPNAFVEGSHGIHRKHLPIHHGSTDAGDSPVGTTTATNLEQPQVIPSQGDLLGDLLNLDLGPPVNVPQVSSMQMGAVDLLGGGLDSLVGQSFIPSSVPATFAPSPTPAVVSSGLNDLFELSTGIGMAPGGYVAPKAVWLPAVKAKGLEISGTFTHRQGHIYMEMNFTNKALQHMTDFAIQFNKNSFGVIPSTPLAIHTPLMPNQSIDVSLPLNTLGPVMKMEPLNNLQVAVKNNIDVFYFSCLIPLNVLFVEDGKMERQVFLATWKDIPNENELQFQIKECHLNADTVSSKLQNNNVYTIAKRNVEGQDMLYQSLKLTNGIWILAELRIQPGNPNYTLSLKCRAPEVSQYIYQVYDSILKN
GST GSH counter: counter-screen for beta-arrestin AP2 inhibitors: GST-GSH bead binding | 1,300 compounds, 2% hits | shares compounds with Arrestin-AP2 inh | GST-fluorescein binding to GSH beads, fluorescence | inhibition, % at 10 µM;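 active = inhibition above 50%, about 3 SD of the inhibition seen with non-fluorescent compounds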;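 also: fluorescein maleimide labelled GST captured on 4 micron glutathione beads; higher means more loss of bead fluorescence from quenching or blocked binding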
* = called active by the depositor; / = no result given.

SMILES | GSK3 alpha inh | Arrestin-AP2 inh | GSK3beta inhib | STK33 inh | Dyrk1A ADPGlo | Rin1-Abl PPI inh | Arr-AP2 CP1 | GST GSH counter
C=CCNc1nc(C(=O)OC(C)C(=O)c2ccc(C)cc2)cs1 (configuration not stated) | -8 | 57* | / | -1 | / | 0 | -10 | -4
CC1CC(C)(C)CC2(C1)NC(=O)N(CC(=O)N1CCN(Cc3ccc(C#N)cc3)CC1)C2=O (configuration not stated) | / | 19 | / | / | 2 | 2 | / | /
Cc1ccc(SCC(=O)NNC(=O)CCS(=O)(=O)c2ccc(C)cc2)cc1 | -3 | 54* | / | -1 | -3 | 1 | 2 | -2
COC(=O)c1nc(-c2ccc(C)cc2)oc1N(C)C | 1 | 59* | 4 | -1 | / | 4 | 10 | 11
Cn1c(Cl)c(/C=N/OC(=O)c2ccccc2Cl)c2ccccc21 | -4 | 54* | 2 | -1 | -7 | 2 | 5 | -4
CCCCNC(=O)c1onc(CSc2ccc(F)c(F)c2)c1C(=O)NCCCC | -6 | 4 | 3 | 1 | 18 | 4 | / | /
CCOC(=O)c1[nH]c(=O)[nH]c1CSc1ccccn1 | 0 | 8 | -1 | -2 | 6 | 2 | / | /
CCOC(=O)CSC1=N/C(=C\c2cccnc2)C(=O)N1c1ccc(OC)cc1 | 2 | 105* | 1 | -1 | -1 | -1 | 2 | -4
Cc1cccc(/C=C/c2onc(C)c2S(=O)(=O)N2CCC(C(=O)N3CCCCC3)CC2)c1 | -2 | 55* | 2 | 1 | 3 | -1 | 5 | -1
Cc1cc(C(=O)Nc2cccc(S(=O)(=O)N3CCCCC3)c2)c2ccccc2n1 | -1 | -6 | 3 | -3 | / | -2 | -9 | -2
O=[N+]([O-])c1cccc(N/N=C/c2cc([N+](=O)[O-])ccc2O)c1 | -1 | 8 | 2 | 0 | 6 | 0 | / | /
Cc1cc(NC(=O)c2sccc2C)n(-c2nc3ccccc3[nH]2)n1 | -3 | 8 | 0 | -1 | -4 | 2 | -6 | 1
CC(/C=N/Nc1nc2ccccc2[nH]1)=C\c1ccccc1 | 7 | 107* | -1 | 6 | 1 | 0 | 1 | 9
CCCc1cc(C(=O)Nc2cccc(-c3nn[nH]n3)c2)sc1C | / | / | / | / | / | 0 | / | /
CC(=O)N1N=C(c2ccc(Br)cc2)CC1c1cn(C)c2ccccc12 (configuration not stated) | -2 | 55* | 0 | -2 | -8 | 3 | -6 | /
C=CCn1c(SCC(=O)Nc2cccc(S(N)(=O)=O)c2)nc2sc(C)c(C)c2c1=O | -1 | 36 | / | 4 | -4 | 2 | / | /
COc1ccc(/C=C/C(=O)c2ccccc2)cc1COc1ccccc1F | -1 | 56* | -2 | -1 | 1 | 6 | 17 | -7
COc1cccc(/C=N/n2c(COc3ccccc3)n[nH]c2=S)c1OC | 8 | 31 | -2 | -1 | 3 | 1 | / | /
COCCNc1nc(N)c([N+](=O)[O-])c(Nc2ccc(F)cc2)n1 | 4 | -15 | -1 | -1 | -3 | 2 | / | /
Cc1ccc(OCCSc2nc3ccccc3n2CC(=O)O)cc1C | -4 | 54* | 6 | -2 | / | -3 | -1 | -3
Cc1ccc(NC(=O)COC(=O)C2CSC3(C)CCC(=O)N23)c(C)c1 (configuration not stated) | -2 | 69* | / | 0 | / | 1 | -8 | -3
O=C(CSc1nnc(NC(=O)C2CC2)s1)NCc1ccccc1Cl | -3 | -9 | -4 | 0 | -2 | -1 | / | /
O=C(Nc1cc(C(F)(F)F)ccc1N1CCOCC1)C1=COCCO1 | -2 | 55* | 2 | 2 | -1 | 0 | 1 | -6
CCc1ccc(CN(C)C(=O)c2cc(S(=O)(=O)N3CCOCC3)ccc2N2CCCC2)cc1 | -2 | -4 | -1 | 0 | 20 | 2 | -15 | -4
CCn1nc(NS(=O)(=O)c2ccc([N+](=O)[O-])cc2)c2cc3ccccc3nc21 | -6 | -3 | -5 | -1 | -5 | 1 | / | /
SMILES | GSK3 alpha inh | Arrestin-AP2 inh | GSK3beta inhib | STK33 inh | Dyrk1A ADPGlo | Rin1-Abl PPI inh | Arr-AP2 CP1 | GST GSH counter
Fc1cnc(Cl)nc1NC1CCCCC1 | -1 | 4 | -1 | 0 | -1 | -3 | / | /
CC(=O)Nc1ccc(S(=O)(=O)NC(C(=O)O)C(C)O)cc1 (configuration not stated) | -1 | 54* | 1 | 0 | 0 | -2 | -19 | -12
CCC(C(=O)OCC(=O)NC(=O)c1ccccc1OC)c1ccccc1 (configuration not stated) | -2 | -9 | -1 | -1 | 5 | 0 | / | /
CN(CCc1ccccc1)C(=O)c1cccc(NC(=O)Cc2cccc(NC(=O)C3CCN(C(=O)C4CC4)CC3)c2)c1 | / | -16 | / | / | / | 0 | / | /
Cc1ccccc1CC(=O)NC1CCN(Cc2ccccc2)CC1 | 1 | 2 | -1 | -1 | / | 1 | / | /
O=C(CCNC(=O)c1ccc(Cl)cc1)NCC(c1ccco1)N1CCCC1 (configuration not stated) | / | 5 | / | / | 11 | 2 | / | /
O=C(CCn1c(=O)[nH]c2ccccc2c1=O)Nc1ccccc1 | / | -14 | -2 | -1 | 2 | 2 | -15 | -7
COC(c1ccccc1)c1nnc(CCC(=O)N2CCN(C3CCCC3)CC2)o1 (configuration not stated) | -2 | 69* | 2 | -3 | -5 | 2 | 17 | -8
COc1ccc(-n2nnc3c(=O)n(CC(=O)N4CCCCC4)cnc32)cc1 | -1 | -8 | -1 | -3 | 7 | -5 | / | /
O=C(Nc1cc([N+](=O)[O-])ccc1Cl)c1ccc2c(c1)OCO2 | / | 89* | 2 | -2 | -1 | 4 | -10 | 3
CC/C(=N\NC(=S)NC(C)C)c1ccc(OC)c(OC)c1 | 0 | 56* | 1 | -1 | -5 | -5 | 2 | -3
CSc1ccccc1CNc1nc(NCC2CC2)nc2ccsc12 | / | / | / | / | / | -2 | / | /
Cc1ccc(N(CCC#N)C(=O)COC(=O)C2=COCCO2)cc1 | -1 | 2 | 8 | -1 | -1 | -2 | / | /
Cn1c(=O)c2[nH]c(Cc3cccc4ccccc34)nc2n(C)c1=O | / | -5 | / | / | 0 | 1 | / | /
